Key:
[1] = Evaluated for its concentration at which 50% of maximal stimulation of phosphoinositide turnover was observed; type: functional, Mus musculus
Method in brief: (§1)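 Swiss 3T3 mouse fibroblasts with FP receptors, confluent, labelled 24-30 h at 37 °C with 1.0-1.5 μCi [3H]-myo-inositol in DMEM. Rinsed into DMEM/F-12 with 10 mM LiCl, then agonist or solvent for 60 min at 37 °C, triplicate. Stopped with ice-cold 0.1 M formic acid. Total [3H]IPs isolated on anion-exchange resin and counted.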

Mus musculus [2] = organism: Mus musculus; assay: Evaluated for percent maximum response relative to cloprostenol (n=2); type: functional; method in brief: as §1
Mus musculus [3] = organism: Mus musculus; assay: Evaluated for percent maximum response relative to cloprostenol (n = 105); type: functional; method in brief: as §1
Mus musculus [4] = organism: Mus musculus; assay: Evaluated for percent maximum response relative to cloprostenol (n=11); type: functional; method in brief: as §1

`O=C(O)CCC/C=C\C[C@@H]1[C@@H](/C=C/[C@@H](O)COc2cccc(Cl)c2)[C@H](O)CC[C@@H]1O` gave an EC50 [1] of 319 nM and a Max response (Mus musculus [2]) of 72%.
`O=C(O)CCC/C=C\C[C@@H]1[C@@H](/C=C/[C@H](O)COc2cccc(Cl)c2)[C@H](O)CC[C@@H]1O` gave an EC50 [1] of 2750 nM and a Max response (Mus musculus [2]) of 50%.
In the case of `O=C(O)CCC/C=C\CC1C(O)CC(O)C1/C=C/C(O)COc1cccc(Cl)c1` (stereo not drawn) [CLOPROSTENOL], the EC50 [1] is reported as 1 nM and the Max response (Mus musculus [3]) is reported as 100%.
`CCCCC[C@H](O)/C=C/[C@@H]1[C@@H](C/C=C\CCCC(=O)O)[C@@H](O)C[C@H]1O` [DINOPROST] gave an EC50 [1] of 23 nM and a Max response (Mus musculus [4]) of 91%.

Reference: ChEMBL document CHEMBL1133638, “Synthesis and biological activity of a novel 11a-homo (cyclohexyl) prostaglandin” (J Med Chem, 2000)
